HTRA1 inhibitor: blocks human HTRA1 serine peptidase; Q92743; recombinant HTRA1, FP-rhodamine activity-based probe, fluorescence polarization; inhibition, % at 5.96 µM; 340,000 compounds, 0.5% hits; in the data active = inhibition above about 36%;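 also: 0% = enzyme with DMSO and 100% = wells lacking enzyme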
ABHD4 inh: ABHD4 (mouse) inhibition, primary FP screen; Q8VD66; purified mABHD4, FP-Rh probe fluorescence polarization; inhibition, % at 8.92 µM; 370,000 compounds, 0.54% hits; AID 720543;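 active = inhibition exceeding the mean over every tested compound plus 3 SD, cut at about 30% in these data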;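 also: 0% = plate median of compound wells and 100% = S159A mutant with DMSO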
Target sequence (Q8VD66 whole entry, looked up): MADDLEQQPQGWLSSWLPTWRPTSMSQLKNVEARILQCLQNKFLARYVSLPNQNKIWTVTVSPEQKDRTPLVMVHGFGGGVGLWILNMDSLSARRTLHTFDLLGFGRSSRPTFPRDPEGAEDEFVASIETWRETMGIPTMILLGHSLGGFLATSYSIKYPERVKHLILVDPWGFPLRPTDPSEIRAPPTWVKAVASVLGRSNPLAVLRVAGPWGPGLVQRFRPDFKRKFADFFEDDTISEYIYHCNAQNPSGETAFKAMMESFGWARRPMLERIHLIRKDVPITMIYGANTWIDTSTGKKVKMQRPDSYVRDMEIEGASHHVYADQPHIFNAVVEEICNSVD
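System: mouse ABHD4 enzyme, wild type / Medium: HEPES pH 7.0, NaCl, Pluronic buffer / Reagent: FP-Rh activity-based fluorescent probe / Control set: S159A mutant high control, sample median low control / Detection: fluorescence polarization with parallel and perpendicular emission, 525/598 nm / Schedule: 45 min + 60 min at 25 °C / Compound dosing: 8.92 µM, single dose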
PRMT1 FP inh: inhibitors of human PRMT1; 370,000 compounds, 1.3% hits; Q99873; recombinant PRMT1, activity-based probe fluorescence polarization; inhibition, % at 2.79 µM;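 active = inhibition above about 21% made by adding two undisclosed values, limit read from the data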
Target sequence (Q99873 whole entry, looked up): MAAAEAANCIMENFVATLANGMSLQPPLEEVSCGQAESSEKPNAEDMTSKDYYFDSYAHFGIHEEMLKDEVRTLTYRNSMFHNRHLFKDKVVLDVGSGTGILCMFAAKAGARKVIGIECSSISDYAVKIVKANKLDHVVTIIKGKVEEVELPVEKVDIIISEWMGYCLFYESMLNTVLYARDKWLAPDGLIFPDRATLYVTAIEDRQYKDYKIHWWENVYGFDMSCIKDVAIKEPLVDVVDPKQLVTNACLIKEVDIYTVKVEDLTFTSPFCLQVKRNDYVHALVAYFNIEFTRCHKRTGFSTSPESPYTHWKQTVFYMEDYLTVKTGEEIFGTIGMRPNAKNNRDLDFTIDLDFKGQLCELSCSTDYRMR
rCAG RNA binder: r(CAG) repeat RNA binding; TO-PRO-1 dye displacement fluorescence; inhibition, % at 3 µM; 370,000 compounds, 1.3% hits; AID 651821;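 active = inhibition above the plate cutoff, the mean of all test compounds on that plate plus 3 SD, cut at about 35% in these data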;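 also: 0% = DMSO alone and 100% = 100 µM mitoxantrone as full dye displacement; higher means more dye released from RNA so lower well fluorescence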
SIAE inh: human SIAE inhibition, primary screen; SIAE FP-Rh probe binding, fluorescence polarization; inhibition, % at 9.66 µM; 370,000 compounds, 0.69% hits;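 active = inhibition above a cutoff: mean of compounds within the control limits plus 3 SD of those, cut at about 17% in these data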;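 also: 0% = plate median of compound wells and 100% = probe without SIAE protein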
HTRA1 inh conf: HTRA1 (human) inhibition, confirmation; inhibition, % at 5.96 µM; shares compounds with HTRA1 inhibitor; recombinant HTRA1, FP-rhodamine activity-based probe, fluorescence polarization; AID 540248; 1,600 compounds, 66% hits;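 active = mean inhibition over three repeats above a set limit taken from the earlier primary screen, cut at about 37% in these data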;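 also: 0% = HTRA1 with DMSO and 100% = wells lacking HTRA1; inhibitors block probe binding so polarization drops and inhibition rises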
rCAG bind conf: r(CAG) RNA repeat binding, confirmation. shares compounds with rCAG RNA binder. TO-PRO-1 dye displacement fluorescence. inhibition, % at 3 µM. 4,300 compounds, 70% hits. AID 652065;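 active = inhibition above a per-plate cutoff, the mean inhibition of sample wells plus 3 SD, cut at about 35% in these data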;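 also: loss of TO-PRO-1 fluorescence as compound displaces dye from 1x1 AA loop RNA; 0% = DMSO only wells and 100% = 100 µM mitoxantrone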
dCAG dye counter: counter-screen for rCAG RNA binders: DNA CAG dye complex inhibitors; shares compounds with rCAG RNA binder; d(CAG) DNA oligo TO-PRO-1 dye displacement, fluorescence; inhibition, % at 3 µM; 4,300 compounds, 94% hits; AID 652068;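 active = inhibition above its plate's cutoff, the mean test-well inhibition plus 3 SD, cut at about 4.8% in these data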;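 also: 0% = DNA dye mix with DMSO and 100% = 100 µM mitoxantrone; hits displace the dye from DNA and so lower well fluorescence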
PRMT1 inh conf: PRMT1 (human) inhibition, FP confirmation; 3,300 compounds, 42% hits; recombinant His-PRMT1, activity-based probe fluorescence polarization; AID 687036; inhibition, % at 2.79 µM; shares compounds with PRMT1 FP inh;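 active = mean inhibition across replicates above the hit cutoff derived for the earlier primary screen, cut at about 22% in these data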
ABHD4 confirm: ABHD4 (mouse) inhibition, FP confirmation | purified mABHD4, FP-Rh probe fluorescence polarization | 1,800 compounds, 55% hits | shares compounds with ABHD4 inh | inhibition, % at 8.92 µM;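 active = mean inhibition across replicates above the hit cutoff set in the primary screen, cut at about 30% in these data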;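 also: 0% = wild-type ABHD4 with DMSO and 100% = catalytically dead S159A mutant with DMSO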
Active calls of the source: *; nt = no result shown. Only some compounds are listed: those with a hit (about 3.3% of all), similar ones and a draw of the others.

SMILES	HTRA1 inhibitor	ABHD4 inh	PRMT1 FP inh	rCAG RNA binder	SIAE inh	HTRA1 inh conf	ABHD4 confirm	others
Cc1ccc(-c2cc[n+](Cc3ccccc3)cc2)cc1	1.8	2.9	-2.1	3.2	-3.5	nt	nt
Clc1ccc(-c2nc3ccc(Cl)cn3c2Cc2cccc(Cl)c2)cc1	nt	-71.1	1.7	27.6	-16.0	nt	nt
C=CCn1c(SCC(=O)c2ccc(O)c(O)c2)nnc1-c1ccccc1OC	58.6*	29.5*	9.5	13.1	4.3	48.9*	9.6
CNCc1ccccc1Sc1ccc(O)c(O)c1	62.4*	35.4*	65.7*	9.7	10.3	57.0*	50.4*
COc1ccc(C(=O)NCC2CCN(C(=O)C(=O)c3cc4ccccc4o3)CC2)c(OC)c1	nt	-5.4	0.1	3.7	5.4	nt	nt
COc1ccc(NC(=S)NNc2ccc(S(=O)(=O)Nc3ccccc3C(=O)O)cc2[N+](=O)[O-])cc1	73.8*	74.4*	16.6	96.8*	-11.4	73.2*	95.5*	rCAG bind conf=88.5*;dCAG dye counter=60.6*
CN(C(=O)COC(=O)/C=C/c1ccc2ccccc2n1)C1CCS(=O)(=O)C1 (stereo unspecified)	-1.2	-0.7	-1.4	-1.8	-3.3	nt	nt
O=[N+]([O-])c1cc(/C=N\Nc2nc(-c3ccccc3)cs2)ccc1O	47.4*	41.5*	10.5	65.6*	7.5	49.5*	60.8*	rCAG bind conf=53.8*;dCAG dye counter=22.9*
O=c1oc(-c2ccc(O)c(O)c2)cc2cc(O)cc(O)c12	55.5*	51.4*	3.9	16.3	11.5	124.4*	36.2*
CCOC(=O)c1ccc2c(c1)C1C=CCC1C(C(=O)OCC)N2 (stereo unspecified)	44.0*	35.5*	22.7*	47.4*	13.4	54.4*	45.0*	rCAG bind conf=35.4*;dCAG dye counter=16.8*
Cc1ccc(/C=[N+](\[O-])c2ccc(N(C)C)cc2)c2nsnc12	38.1*	30.4*	3.1	4.8	9.1	20.4	-8.4
Cc1ccccc1CN1CCCCC(NC(=O)c2ccc3ccccc3c2)C1=O (stereo unspecified)	nt	-8.4	0.8	2.1	-4.2	nt	nt
O=C(Nc1ccccc1F)NC1CCN(Cc2nnnn2Cc2ccc(F)cc2)CC1	-8.7	-4.0	-2.1	-3.9	4.4	nt	nt
O=C1c2ccccc2-c2onc3c(N4CCN(CCO)CC4)cc(N4CCN(C(=O)c5ccco5)CC4)c1c23	67.0*	35.1*	14.9	6.9	16.2	72.1*	43.4*
C[C@@H]1C=CCCO[C@]12C(=O)N(Cc1ccccc1C(F)(F)F)c1cccc(Br)c12	nt	-0.4	2.0	1.5	-1.6	nt	nt
CCN(CC)CCN(Cc1cc2cc(C)cc(C)c2[nH]c1=O)C(=S)NCc1ccco1	-17.7	14.5	-3.9	-4.6	-1.5	nt	nt
N#C/C(=C\c1ccc(O)c(O)c1)C(=O)NCCc1ccccc1	70.5*	50.7*	11.6	39.4*	14.6	92.9*	32.6*	rCAG bind conf=44.5*;dCAG dye counter=13.1*
CN(C)c1ccc(N/C=C/C(=O)c2ccco2)cc1	46.9*	43.5*	21.4*	12.9	11.2	11.9	6.0
CC1(C)CNc2cc(N)ccc2S1	72.0*	37.9*	11.7	10.8	5.9	13.3	40.3*
O=S(=O)(c1ccc2nc(-c3ccco3)c(-c3ccco3)nc2c1)N1CCOCC1	40.9*	56.1*	52.2*	69.3*	4.0	9.0	28.9	PRMT1 inh conf=68.5*
COc1ccc(CN(C)Cc2ccccc2)c(OC)c1OC	2.8	2.7	-1.6	-1.4	0.5	nt	nt
Oc1ccc(/C=N/N(c2ccccc2)c2ccccc2)cc1O	56.6*	41.8*	17.7	28.9	2.2	97.4*	27.4
O=c1c(-c2ccccc2)c[nH]n1-c1cccc([N+](=O)[O-])c1	6.0	12.3	1.1	13.4	12.7	nt	nt
Cc1cc(C(=O)N2CCN(C/C=C/c3ccccc3)CC2)cs1	-6.0	nt	nt	nt	nt	nt	nt
O=C(CSc1nnnn1-c1ccc(F)cc1)c1ccc(O)c(O)c1	41.4*	29.9*	3.7	20.2	4.5	53.1*	14.6
SMILES	HTRA1 inhibitor	ABHD4 inh	PRMT1 FP inh	rCAG RNA binder	SIAE inh	HTRA1 inh conf	ABHD4 confirm	others
CC1(C)CC(=O)C(C=Nc2ccc(C(=O)c3ccccc3)cc2N=CC2=C(O)CC(C)(C)CC2=O)=C(O)C1	41.5*	29.5*	77.1*	2.3	-8.7	14.7	7.9	PRMT1 inh conf=0.4
CCN(CC)c1ccc(N=Cc2ccc([N+](=O)[O-])o2)cc1	63.8*	45.2*	40.8*	19.7	7.4	41.0*	15.5
C=CCOc1c(Cl)cc(CNc2ccc(N(C)C)cc2)cc1OC	48.1*	39.6*	18.7	11.6	11.3	7.4	45.2*
Oc1cccc(/C=N/NC(=S)Nc2cccnc2)c1O	41.7*	31.3*	12.4	21.0	13.8	23.9	25.2
O=C(CCNC(=O)c1ccc(Cl)cc1)Nc1ncccc1O	4.5	1.5	7.5	-1.4	0.0	nt	nt
COc1ccc(S[C@]2(C(=O)N(C)C)CC(=O)N(C(=O)CCc3ccccc3)[C@@H]2c2ccc(OC)cc2)cc1	nt	-5.3	12.3	13.2	-5.1	nt	nt
O=C(O)c1ccc(Nc2nc3ccccc3nc2NS(=O)(=O)c2cccs2)cc1	3.1	2.5	0.3	12.4	-6.3	nt	nt
O=C(CCc1nc(-c2ccccc2F)no1)NCCc1cccc(F)c1	nt	-2.0	7.3	0.9	-1.9	nt	nt
C=CCN=c1scc(-c2ccco2)n1/N=C/c1ccc(O)c(O)c1O	72.0*	48.6*	28.6*	44.2*	1.6	86.0*	60.1*	rCAG bind conf=59.5*;dCAG dye counter=29.0*;PRMT1 inh conf=31.3*
O=c1oc(-c2ccc(O)c(O)c2)cc2cccc(O)c12	62.2*	34.8*	1.9	15.7	4.6	67.7*	33.6*
CCOC(=O)c1ccc(CC(=O)c2ccc(O)c(O)c2O)o1	52.8*	30.6*	43.3*	32.7	2.9	81.8*	23.8	PRMT1 inh conf=6.8
Nc1[nH]c(C(=O)c2ccccc2)c(-c2ccc(Cl)cc2F)c1C(=O)NCCc1c[nH]c2ccccc12	nt	27.7	-0.6	12.3	11.0	nt	nt
CCC(=O)N1CCc2cc(S(=O)(=O)CCC(=O)Nc3ccc(OC)c(OC)c3)ccc21	-0.1	-2.1	-0.4	-1.6	4.3	nt	nt
CN=c1scc(-c2cccs2)n1/N=C/c1ccc(O)c(O)c1O	81.6*	55.5*	40.0*	60.7*	13.1	73.1*	73.6*	rCAG bind conf=54.4*;dCAG dye counter=25.3*;PRMT1 inh conf=38.2*
O=c1cc(-c2ccc(O)c(O)c2)oc2c1ccc1ccccc12	66.1*	33.6*	13.7	57.3*	-2.7	73.9*	30.9*	rCAG bind conf=60.9*;dCAG dye counter=27.6*
